# Measured values taken from ChEMBL document CHEMBL4732146, “Nitric oxide-donating and reactive oxygen species-responsive prochelators based on 8-hydroxyquinoline as anticancer agents” (Eur J Med Chem, 2021).
# Calls of active or inactive are those of the source. The calls are words filed in the database; no cut-off is given here.
# Columns and labels:
# [1] = Metal chelating activity assessed as compound-Cu2+ complex stoichiometry ratio of […] after 1 hr by Job's plot analysis
# [2] = Stability of compound in presence of GSH at 100 uM measured after 1 hr by RP-HPLC analysis; type: physicochemical
# Procedure, shortened: (§1)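 Compound (100 µM) incubated at 37 °C for 1 h with one of: ROS species (1 mM), NO solution (1 mM), GSH (200 µM), CuCl₂ (10 µM) or FeCl₃ (10 µM). Percent decomposed was determined by RP-HPLC (ODS column, 0.1% TFA water/methanol gradient, 1 mL/min, 256 nm).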
# SW1990 [3] = test: Cytotoxicity against human SW1990 cells assessed as reduction in cell viability measured after 48 hrs in presence of 10 to 50 uM Cu2+ by MTT assay; type: functional, cell-based; settings: dose 10-50 µM
# [4] = Stability of compound in pH 10 PBS buffer assessed as parent compound remaining measured after 24 hrs by RP-HPLC analysis; type: physicochemical; settings: read-out: Stabilty
# Procedure, shortened: (§2)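 Compound (1 µM) stirred at 37 °C either in PBS (pH 5.0, 7.4 or 10.0) containing 5% DMSO or in DMEM with 10% FBS. Aliquots were analysed by RP-HPLC (0.1% TFA water/methanol gradient, 256 nm) for remaining intact compound, up to 24 h.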
# SW1990 [5] = test: Induction of apoptosis in human SW1990 cells at 8 to 12 uM measured after 24 hrs by Annexin V-FITC/propidium iodide staining based flow cytometry; type: functional, cell-based; settings: dose 8-12 µM
# Procedure, shortened: (§3)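 SW1990 cells seeded 5 × 10⁵ per well and grown 24 h, then treated 24 h at 8 or 12 µM. Optional 1 h pretreatment with 20 mM NAC or 50 µM carboxyl-PTIO before 12 µM treatment. Cells stained with annexin V-FITC 15 min and PI 5 min at room temperature in the dark, then analysed by flow cytometry. Mean ± SD, n = 3.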
# SW1990 [6] = test: Induction of apoptosis in human SW1990 cells at 12 uM measured after 24 hrs in presence of NO scavenger Carboxyl-PTIO by Annexin V-FITC/propidium iodide staining based flow cytometry; type: functional, cell-based; procedure, shortened: as §3
# [7] = Prodrug activation in OH at 100 uM measured after 1 hr by RP-HPLC analysis; procedure, shortened: as §1
# [8] = Stability of compound in presence of Fe3+ at 100 uM measured after 1 hr by RP-HPLC analysis; type: physicochemical; procedure, shortened: as §1
# [9] = Stability of compound in DMEM with 10% fetal bovine serum assessed as parent compound remaining measured after 24 hrs by RP-HPLC analysis; type: cell-free; procedure, shortened: as §2
# [10] = Stability of compound in presence of Cu2+ at 100 uM measured after 1 hr by RP-HPLC analysis; type: physicochemical; procedure, shortened: as §1
# SW1990 [11] = test: Antitumor activity against human SW1990 cells xenografted in Balb/c nude mouse assessed as tumor size at 20 mg/kg, iv administered every 3 days measured after 21 days (reference value: 1.23 +/- 0.25 cm3); type: functional; settings: time 21 day
# Procedure, shortened: (§4)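 Male BALB/c nude mice, 3–5 weeks old, given 1 × 10⁷ SW1990 cells subcutaneously; when tumors reached about 65 mm³, randomised to groups of eight. Saline vehicle control, dosing intravenously every three days. Tumor size monitored every two days for three weeks; tumors dissected at sacrifice on day 21, volume = d² × D/2 (d smallest, D largest diameter). Mean ± SD.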
# SW1990 [12] = test: Induction of apoptosis in human SW1990 cells assessed as decrease in Bcl-2 expression at 8 to 12 uM measured after 24 hrs by Western blot analysis; type: functional, cell-based; settings: dose 8-12 µM
# Procedure, shortened: (§5)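 SW1990 cells seeded 5 × 10⁵ per well and grown 24 h at 37 °C, then treated 24 h. Lysates quantified by BCA, resolved by SDS-PAGE and transferred to nitrocellulose. Blocked in 5% milk, probed overnight at 4 °C for cleaved caspase-3, cleaved caspase-9, Bax and Bcl-2, then HRP secondary 2 h. ECL detection.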
# [13] = Metal chelating activity assessed as compound-Cu2+ complex formation at 50 uM measured after 40 mins in absence of H2O2 by UV spectrophotometric method
# Procedure, shortened: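 Stock in DMSO diluted into PBS (10 mM, pH 7.4) to a final 50 µM, with 50 µM CuCl₂ added and no H₂O₂. UV spectrum recorded over 40 min at room temperature.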
# [14] = Prodrug activation in peroxynitrite ONOO- assessed as drug decomposition at 100 uM measured after 1 hr by RP-HPLC analysis; procedure, shortened: as §1
# [15] = Metal chelating activity assessed as compound-Cu2+ complex formation by measuring change in wavelength at 50 uM measured after 40 mins in presence of H2O2 by UV spectrophotometric method
# Procedure, shortened: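 Compound at 50 µM final in PBS (10 mM, pH 7.4) with 50 µM CuCl₂ and H₂O₂ (500 µM, 10 eq.). UV spectrum tracked over 40 min at room temperature, following peaks at 240, 382 and 210 nm.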
# SW1990 [16] = test: Induction of apoptosis in human SW1990 cells at 12 uM measured after 24 hrs in presence of ROS quencher NAC by Annexin V-FITC/propidium iodide staining based flow cytometry; type: functional, cell-based; procedure, shortened: as §3
# SW1990 [17] = test: Induction of apoptosis in human SW1990 cells assessed as increase in cleaved caspase-3 expression at 8 to 12 uM measured after 24 hrs by Western blot analysis; type: functional, cell-based; settings: dose 8-12 µM; procedure, shortened: as §5
# [18] = Prodrug activation in tBuO at 100 uM measured after 1 hr by RP-HPLC analysis; procedure, shortened: as §1
# SW1990 [19] = test: Antitumor activity against human SW1990 cells xenografted in Balb/c nude mouse assessed as tumor growth inhibition at 20 mg/kg, iv administered every 3 days measured after 21 days relative to control; type: functional; settings: 504 h, time 21 day, read-out: TGI; procedure, shortened: as §4
compound,measurement,setting,value
O=C(NCCCOc1no[n+]([O-])c1S(=O)(=O)c1ccccc1)c1ccc2cccc(OCc3ccc(B(O)O)cc3)c2n1,Ratio,[1],0.64
same,Stabilty,[2],Stable
same,Activity,SW1990 [3],Dose-dependent effect
same,remaining at 24 h,[4],> 80%
same,Activity,SW1990 [5],Active
same,Activity,SW1990 [6],inactive
same,Drug metabolism,[7],Metabolite_Notdetected
same,Stabilty,[8],Stable
same,Stability,[9],> 80%
same,Stabilty,[10],Stable
same,Activity,SW1990 [11],0.47 cm3
same,Activity,SW1990 [12],Active
same,Activity,[13],inactive
same,Drug degradation,[14],20.8%
same,Activity,[15],210 nm
same,Activity,SW1990 [16],inactive
same,Activity,SW1990 [17],Active
same,Drug metabolism,[18],Metabolite_Notdetected
same,inhibition in vivo at 20 mg/kg,SW1990 [19],61.8%
